Experimental data taken from ChEMBL document CHEMBL1148192, “Nagelamides A-H, new dimeric bromopyrrole alkaloids from marine sponge Agelas species” (J Nat Prod, 2004).
pIC50: −log10 of the molar value. ≈ marks a conversion by molar mass, not a printed value.

Tests used:
Micrococcus luteus = test: Antimicrobial activity against Micrococcus luteus; format: functional
Summary of the method: (§1)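 Microbroth dilution method in BHI medium.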

Escherichia coli = test: Antimicrobial activity against Escherichia coli; format: functional; summary of the method: as §1
Bacillus subtilis = test: Antimicrobial activity against Bacillus subtilis; format: functional; summary of the method: as §1
[1] = Inhibition of protein phosphatase 2A in african green monkey COS7 cells; format: cell-based, Chlorocebus aethiops; settings: cos-7
Summary of the method: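 PP2A activity was measured in COS-7 cell extract. Cells were lysed at 4 °C in hypotonic Tris-HCl pH 7.5 buffer with DTT, EGTA and protease inhibitors, then centrifuged at 20000g. Extract at 5 μg/mL protein was preincubated with compound for 10 min at 30 °C. Activity was taken as the okadaic acid (1 nM)-sensitive portion, run in triplicate and reported as the mean.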

| SMILES | MIC (Micrococcus luteus) [µg/mL] | MIC (Escherichia coli) [µg/mL] | MIC (Bacillus subtilis) [µg/mL] | pIC50 [1] |
| --- | --- | --- | --- | --- |
| Nc1nc([C@@H]2c3[nH]c(N)nc3C[C@H](CNC(=O)c3cc(Br)c[nH]3)[C@H]2CNC(=O)c2cc(Br)c(Br)[nH]2)c[nH]1 [BROMOAGELIFERIN] | 2.08 (≈ 2.97 µM) | 16.7 (≈ 23.9 µM) | 2.08 (≈ 2.97 µM) | < 4.30 |
| Nc1nc([C@H](CCNC(=O)c2cc(Br)c(Br)[nH]2)c2[nH]c(N)nc2/C=C/CNC(=O)c2cc(Br)c(Br)[nH]2)c[nH]1 [NAGELAMIDE A] | 2.08 (≈ 2.67 µM) | 33.3 (≈ 42.8 µM) | 16.7 (≈ 21.5 µM) | 4.32 |
| Nc1nc(/C(=C/CNC(=O)c2cc(Br)c(Br)[nH]2)c2[nH]c(N)nc2/C=C/CNC(=O)c2cc(Br)c(Br)[nH]2)c[nH]1 [NAGELAMIDE C] | 4.17 (≈ 5.37 µM) | 33.3 (≈ 42.9 µM) | 33.3 (≈ 42.9 µM) | < 4.30 |
| Nc1nc([C@H](CCNC(=O)c2cc(Br)c(Br)[nH]2)c2[nH]c(N)nc2CCCNC(=O)c2cc(Br)c(Br)[nH]2)c[nH]1 [NAGELAMIDE D] | 4.17 (≈ 5.35 µM) | 33.3 (≈ 42.7 µM) | 33.3 (≈ 42.7 µM) |  |
| Nc1nc([C@H]2c3[nH]c(N)nc3C[C@H](CNC(=O)c3cc(Br)c[nH]3)[C@H]2CNC(=O)c2cc(Br)c[nH]2)c[nH]1 [NAGELAMIDE E] | 4.17 (≈ 6.72 µM) | 33.3 (≈ 53.7 µM) | 16.7 (≈ 26.9 µM) |  |
| Nc1nc([C@H]2c3[nH]c(N)nc3C[C@H](CNC(=O)c3cc(Br)c[nH]3)[C@H]2CNC(=O)c2cc(Br)c(Br)[nH]2)c[nH]1 [NAGELAMIDE F] | 4.17 (≈ 5.96 µM) | 33.3 (≈ 47.6 µM) | 16.7 (≈ 23.9 µM) |  |
| NC1=N/C(=N\CCS(=O)(=O)O)C(/C=C/CNC(=O)c2cc(Br)c(Br)[nH]2)(c2[nH]c(N)nc2/C=C/CNC(=O)c2cc(Br)c(Br)[nH]2)N1 (stereo unspecified) [NAGELAMIDE H] | 16.7 (≈ 18.6 µM) | > 33.3 | 33.3 (≈ 37 µM) | 4.34 |
| Cl.Cl.Nc1ncc([C@H]2[C@H](CNC(=O)c3cc(Br)c[nH]3)[C@@H](CNC(=O)c3cc(Br)c[nH]3)[C@@H]2c2cnc(N)[nH]2)[nH]1 [SCEPTRIN HYDROCHLORIDE] | 4.07 | 33.3 | 8.33 | 4.30 |

Continued by falling MIC (Micrococcus luteus), values first:

| MIC (Micrococcus luteus) [µg/mL] | MIC (Escherichia coli) [µg/mL] | MIC (Bacillus subtilis) [µg/mL] | pIC50 [1] | SMILES |
| --- | --- | --- | --- | --- |
| 4.17 | 33.3 | 8.33 | < 4.30 | Nc1nc([C@@H]2c3[nH]c(N)nc3C[C@H](CNC(=O)c3cc(Br)c[nH]3)[C@H]2CNC(=O)c2cc(Br)c[nH]2)c[nH]1.O=C(O)C(F)(F)F.O=C(O)C(F)(F)F [AGELIFERIN] |
| 4.17 (≈ 5.25 µM) | 33.3 (≈ 41.9 µM) | 33.3 (≈ 41.9 µM) | < 4.30 | Nc1nc([C@@H](c2[nH]c(N)nc2/C=C/CNC(=O)c2cc(Br)c(Br)[nH]2)[C@H](O)CNC(=O)c2cc(Br)c(Br)[nH]2)c[nH]1 [NAGELAMIDE B] |
| 2.08 (≈ 2.67 µM) | 33.3 (≈ 42.8 µM) | 16.7 (≈ 21.5 µM) | 4.89 | Nc1nc([C@H]2c3[nH]c(N)nc3C[C@H](CNC(=O)c3cc(Br)c(Br)[nH]3)[C@H]2CNC(=O)c2cc(Br)c(Br)[nH]2)c[nH]1 [NAGELAMIDE G] |
